Experiment [1] has as its target T1, Fatty-acid amide hydrolase 1 (Homo sapiens) (UniProt O00519).
T1 sequence (whole entry): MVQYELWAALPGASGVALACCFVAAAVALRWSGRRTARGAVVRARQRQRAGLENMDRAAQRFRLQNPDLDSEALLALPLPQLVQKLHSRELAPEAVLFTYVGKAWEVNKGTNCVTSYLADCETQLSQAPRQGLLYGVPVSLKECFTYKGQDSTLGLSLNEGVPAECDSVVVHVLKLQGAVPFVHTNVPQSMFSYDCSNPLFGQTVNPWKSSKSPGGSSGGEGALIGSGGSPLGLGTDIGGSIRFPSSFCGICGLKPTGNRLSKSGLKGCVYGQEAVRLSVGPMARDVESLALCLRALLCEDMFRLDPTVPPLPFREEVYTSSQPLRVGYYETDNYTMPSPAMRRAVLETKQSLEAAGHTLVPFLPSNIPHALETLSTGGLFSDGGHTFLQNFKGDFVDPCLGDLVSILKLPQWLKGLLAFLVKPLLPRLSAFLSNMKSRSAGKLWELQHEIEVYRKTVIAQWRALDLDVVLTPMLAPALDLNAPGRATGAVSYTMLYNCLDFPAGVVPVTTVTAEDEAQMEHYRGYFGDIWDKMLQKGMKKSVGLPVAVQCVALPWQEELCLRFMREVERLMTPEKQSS
The experiment in a line: Inhibition of human recombinant FAAH assessed as [3H]-AEA hydrolysis preincubated for 30 mins […] measured at 10^-5 M after 10 mins by liquid scintillation counting.

For experiment [2], the species on record is Homo sapiens. The experiment in a line: Selectivity ratio of IC50 for human recombinant FAAH to IC50 for human MAGL. Put shortly:
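Selectivity calculated as IC50 for human FAAH divided by IC50 for human MAGL. Both IC50 values from radiometric hydrolysis assays: [3H]-AEA with MBP-fused FAAH and [3H]-2-OG with pure MAGL. Each assay had 30 min inhibitor preincubation. Means of three independent experiments in duplicate.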

The target in experiment [3] is T2, Monoglyceride lipase (Homo sapiens, UniProt Q99685).
T2 sequence (Q99685 whole entry): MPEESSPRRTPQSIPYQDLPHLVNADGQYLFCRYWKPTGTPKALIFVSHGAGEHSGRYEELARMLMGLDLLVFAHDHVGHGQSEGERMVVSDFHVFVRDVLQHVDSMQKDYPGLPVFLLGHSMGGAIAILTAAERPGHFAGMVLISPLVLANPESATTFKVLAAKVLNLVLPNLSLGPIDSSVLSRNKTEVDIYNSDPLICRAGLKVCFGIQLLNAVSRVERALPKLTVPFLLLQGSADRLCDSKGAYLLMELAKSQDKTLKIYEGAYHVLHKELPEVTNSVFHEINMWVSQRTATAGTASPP
The experiment in a line: Inhibition of human MAGL assessed as [3H]-2-OG hydrolysis preincubated for 30 mins before [3H]-2-OG addition measured after 10 mins by liquid scintillation counting. Put shortly:
(§1)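 [3H]-2-oleoylglycerol then added at 10 µM final. Stopped with methanol-chloroform (1:1), centrifuged 5 min at 700 g, aqueous-phase radioactivity read by liquid scintillation, no-enzyme blank subtracted. Means of three independent experiments in duplicate.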

Experiment [4] concerns the target T3, Fatty-acid amide hydrolase 1 (Homo sapiens, UniProt O00519).
T3 sequence (O00519 whole entry): T1 sequence (whole entry)
The experiment in a line: Inhibition of human recombinant FAAH assessed as [3H]-AEA hydrolysis preincubated for 30 mins […] measured after 10 mins by liquid scintillation counting. Put shortly: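 Human FAAH fused to maltose-binding protein, preincubated 30 min at 22 °C with inhibitor at various concentrations (Tris 10 mM, EDTA 1 mM, pH 8.0, inhibitor in DMSO). [3H]-anandamide (50,000 dpm) added, 10 min at 37 °C. Stopped with cold methanol/chloroform (1:1), aqueous-phase radioactivity by scintillation, blank subtracted, percent of control fitted as dose-response. Three independent experiments in duplicate.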

The target of experiment [5] is T3, Fatty-acid amide hydrolase 1. The experiment in a line: Inhibition of FAAH. Put shortly:
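Human FAAH fused to maltose-binding protein, preincubated 30 min at 22 °C with inhibitor (various concentrations, in DMSO) in Tris 10 mM, EDTA 1 mM, pH 8.0. [³H]-anandamide substrate added, then 10 min at 37 °C. Stopped with cold methanol/chloroform (1:1). Aqueous-phase radioactivity counted by liquid scintillation, with the no-enzyme blank subtracted. Activity taken as percent of control; IC50 from dose-response curves; three independent experiments in duplicate.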

Experiment [6] concerns the target T2, Monoglyceride lipase. The experiment in a line: Inhibition of MAGL. Put shortly:
as §1

Experiment [7] deals with Monoglyceride lipase (Homo sapiens) (UniProt Q99685). The experiment in a line: Ratio of JZL184 IC50 to compound IC50 for human MAGL.
The target of experiment [8] is T4, Monoglyceride lipase (Homo sapiens) (UniProt Q99685).
T4 sequence (whole entry): T2 sequence (Q99685 whole entry)
The experiment in a line: Ratio of Kinact to Ki for human MAGL using p-nitrophenylpropionate as substrate. Put shortly:
(§2)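 MAGL (3 ng; Tris 50 mM, LDAO 0.1%, pH 8.0) added to p-nitrophenylpropionate (1.25 mM) plus inhibitor at various concentrations, both in DMSO. […] Done four times in quadruplicate.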

Experiment [9] concerns the target T4, Monoglyceride lipase (Homo sapiens). The experiment in a line: Irreversible inhibition of human MAGL assessed as [3H]-2-OG hydrolysis preincubated for 30 mins before [3H]-2-OG addition measured at 10^-8 M to 10^-9 M measured after 300 fold dilution rapid dilution assay. Put shortly: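 Human MAGL (800 ng in Tris 50 mM, BSA 0.15%, pH 8.0) incubated 30 min at room temperature with inhibitor at 10^-8 or 10^-9 M in the mixture (DMSO). Diluted 300-fold in buffer, 15 min incubation, then [3H]-2-OG hydrolase activity read on an aliquot holding 10 ng enzyme by the standard radiometric method. Performed two times in triplicate.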

For experiment [10] the target is unchanged. The experiment in a line: Ratio of JZL184 IC50 to compound IC50 for human MAGL.
The target of experiment [11] is T2, Monoglyceride lipase. The experiment in a line: Irreversible inhibition of human MAGL using p-nitrophenylpropionate as substrate. Put shortly: as §2

Calls of active or inactive are those of the source. The rule behind the calls is not given here. Where only a bound is given, the exact number is not on record here.

One may read the inhibition as the relative decrease from the control value, in per cent. One may read the IC50 as the concentration needed to halve the response being measured. Take `O=C(c1cc(N2CCN(C(=O)n3nnc4ccccc43)CC2)ccc1[N+](=O)[O-])N1CCOCC1`: the inhibition in experiment [1] was 40%. For the same molecule, the Ratio IC50 in experiment [2] was greater than 100. The IC50 in [3] was determined as 162 nM.
Consider `CN1CCN(C(=O)c2cc(N3CCN(C(=O)n4nnc5ccccc54)CC3)ccc2[N+](=O)[O-])CC1`, for which the inhibition in experiment [1] is 40%. For the same molecule, in experiment [2], the Ratio IC50 was greater than 100. In addition, the IC50 in [3] came out at 141 nM.
For `O=C(N1CCN(C/C=C/c2ccccc2)CC1)n1nnc2ccccc21`, the IC50 amounted to 28 nM in experiment [4] and 33 nM in [3]. Further, the Ratio IC50 in experiment [2] came out at 0.8.
Consider `O=C(Oc1ccc([N+](=O)[O-])cc1)N1CCC(C(O)(c2ccc3c(c2)OCO3)c2ccc3c(c2)OCO3)CC1`, for which the IC50 in experiment [4] is 36300 nM; in [5] it was 4.69 µM.
As to `O=C(N1CCN(C(c2ccccc2)c2ccccc2)CC1)n1nnc2ncccc21`, the IC50 in experiment [6] stood at 4 nM.
As for `COc1ccc(N2CCN(C(=O)n3nnc4ccccc43)CC2)cc1`, the concentration for half-maximal inhibition (IC50) in experiment [4] came out at 15 nM; in experiment [3], 32 nM. Moreover, the Ratio IC50 in experiment [2] stood at 0.47.
In the same order, the values of `O=C(N1CCN(Cc2cccc(-c3ccccc3)c2)CC1)n1nnc2ccccc21` are 9 nM, 23 nM and 0.4.
With `O=C(N1CCN(c2ccccc2[N+](=O)[O-])CC1)n1nnc2ccccc21`, the values for the IC50 in experiment [4] and in experiment [3] were 19 nM and 224 nM, respectively. Further, the Ratio IC50 in [2] is 0.08.
As for `CN1CCN(C(=O)c2cccc(CN3CCN(C(=O)n4nnc5ccccc54)CC3)c2)CC1`, the IC50 stood at 1380 nM in [4] and 324 nM in [3]. The Ratio IC50 in experiment [2] amounted to 4.3.
As for `O=C(N1CCN(Cc2ccc(Cl)cc2)CC1)n1nnc2ccccc21`, the results for the IC50 in [4] and in [3] were 17 nM and 11 nM, respectively. Moreover, the Ratio IC50 in experiment [2] stood at 1.5.
Consider `O=C(O)c1cccc(CN2CCN(C(=O)n3nnc4ccccc43)CC2)c1`, for which the IC50 in [4] is 27500 nM; in experiment [3], 676 nM. In addition, in experiment [2], the Ratio IC50 amounted to 41.
In the same order, the values of `O=C(N1CCN(Cc2ccccc2)CC1)n1nnc2ccccc21` are 19 nM, 8 nM and 2.4.
As for `CN(C)C(=O)c1cc(N2CCN(C(=O)n3nnc4ccccc43)CC2)ccc1[N+](=O)[O-]`, the results for the IC50 in experiment [4] and in experiment [3] were 5010 nM and 63 nM, respectively. Besides, in experiment [2], the Ratio IC50 was found to be 79.
Turning to `O=C(N1CCN(C(c2ccccc2)c2ccccc2)CC1)n1nnc2ccccc21`, the Ratio IC50 in [7] was 70; in [2], 1040; in [10], 70. Also, the Ratio in experiment [8] is 208000. Besides, the IC50 in [4] was determined as 562 nM; in experiment [3], 0.54 nM. Moreover, the inhibition entry in experiment [9] is “Active”. In experiment [11], this molecule displayed a Ki of 75.7 nM.
With `O=C(Nc1ccccc1)c1cccc(CN2CCN(C(=O)n3nnc4ccccc43)CC2)c1`, the IC50 is 35 nM in experiment [4] and 7 nM in [3]. For the same molecule, in [2], the Ratio IC50 came to 4.8.
In the same order, the values of `CC(C)NC(=O)c1ccc(N2CCN(C(=O)n3nnc4ccccc43)CC2)c([N+](=O)[O-])c1` are 158 nM, 372 nM and 0.43.
Consider `CC(C)NC(=O)c1cc(N2CCN(C(=O)n3nnc4ccccc43)CC2)ccc1[N+](=O)[O-]`, for which the 50% inhibitory concentration (IC50) in experiment [4] was found to be 2090 nM; in experiment [3] it was 234 nM. The Ratio IC50 in experiment [2] was 8.9.

For the origin of these results see ChEMBL document CHEMBL2157873, “Development and characterization of endocannabinoid hydrolases FAAH and MAGL inhibitors bearing a benzotriazol-1-yl carboxamide scaffold” (Bioorg Med Chem, 2012).
